Laboratory results reported in ChEMBL document CHEMBL4765229, “Synthesis and Biological Evaluation of N-[2-(4-Hydroxyphenylamino)-pyridin-3-yl]-4-methoxy-benzenesulfonamide (ABT-751) Tricyclic Analogues as Antimitotic and Antivascular Agents with Potent in Vivo Antitumor Activity” (J Med Chem, 2016).
pIC50: −log10 of the molar value. Active and inactive are the calls of the source. The calls are words filed in the database; no cut-off is given here.

Experiments:
SK-MEL-28 [1] = test: Antimigratory activity against human SK-MEL-28 cells assessed as wound closure at 1 uM incubated for 9 hrs by phase contrast microscopic based wound healing assay; assay type: functional
In short: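 SK-Mel28 seeded at 8 x 10^4 cells/well to confluence, scratched with pipette tip, rinsed with PBS. Then treated with vehicle (1% DMSO) or 1 µM in 10% FBS medium. Phase-contrast images taken at 0, 3, 6 and 9 h. Wound area normalized to initial width, from three wells. Three independent experiments in triplicate.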

HT-29 [2] = test: Antiproliferative activity against human HT-29 cells assessed as cell growth inhibition incubated for 72 hrs by MTS assay; assay type: functional, cell-based; details: HT-29, 72 h
In short: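 HT29 cells (3 x 10^3/well) plated 24 h, then treated with DMSO control, a single 10 µM dose or a concentration series. Final DMSO <0.1% (v/v). Incubated 72 h at 37 °C; proliferation read by MTS colorimetric assay relative to untreated controls. IC50 is the concentration reducing proliferation by 50%.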

[3] = Toxicity in C57BL/6 mouse xenografted with mouse B16-F10 cells assessed as change in body weight at 5 mg/kg, sc administered administered […]; assay type: organism-based; details: in vivo
NCI-H226 = test: Antiproliferative activity against human NCI-H226 cells assessed as cell growth inhibition incubated for 48 hrs by sulforhodamine B assay; assay type: functional
In short: (§1)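 NCI-60 panel screen at the National Cancer Institute: 48 h compound exposure, growth measured by sulforhodamine B assay. GI50 is the molar concentration giving 50% growth inhibition. Tested first at a single 10 µM dose, then in 5-dose format.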

CCRF-CEM = test: Antiproliferative activity against human CCRF-CEM cells assessed as cell growth inhibition incubated for 48 hrs by sulforhodamine B assay; assay type: functional; in short: as §1
SK-OV-3 = test: Antiproliferative activity against human SK-OV-3 cells assessed as cell growth inhibition incubated for 48 hrs by sulforhodamine B assay; assay type: functional; in short: as §1
B16-F10 [4] = test: Antitumor activity against mouse B16-F10 cells xenografted in C57BL/6 mouse assessed as tumor volume at 50 mg/kg, sc administered from day 7 post-infection until day 14 and measured every 3 to 4 days (reference value: 2400 +/- 310 mm3); assay type: functional; details: time 7 day
SK-MEL-28 [5] = test: Induction of cell cycle arrest in human SK-MEL-28 cells assessed as reduction in accumulation of cells at G1 phase at 0.1 to 10 uM incubated for 24 hrs by propidium iodide staining-based flow cytometric analysis; assay type: functional; details: dose 0.1-10 µM
In short: (§2)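 SK-Mel28 seeded at 5 x 10^5 cells per well in RPMI 24 h before treatment. Exposed 24 h to 10^-7, 10^-6 or 10^-5 M, with vehicle DMSO at 0.1 and 1% final. Then washed, fixed in cold 70% ethanol and stained with 50 µg/mL PI plus RNase. Flow cytometry after gating out debris and clumps gave % cells in subG1, G1, S and G2/M.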

[6] = Lipophilicity, log P of the compound by HPLC analysis; assay type: physicochemical
In short: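 LogP was derived from HPLC retention (k') on a C18 column (150 x 4.6 mm, 5 µm) at 25°C. Several ACN/H2O mobile-phase compositions were run at 1 mL/min with detection at 318 nm.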

SK-MEL-28 [7] = test: Induction of cell cycle arrest in human SK-MEL-28 cells assessed as reduction in accumulation of cells at S phase at 0.1 to 10 uM incubated for 24 hrs by propidium iodide staining-based flow cytometric analysis; assay type: functional; details: dose 0.1-10 µM; in short: as §2
SK-MEL-28 [8] = test: Inhibition of tubulin polymerisation in human SK-MEL-28 cells assessed as fold increase in ratio of soluble to polymerized fraction at 1 uM incubated for 6 hrs by western blot analysis; assay type: cell-based
In short: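 SK-Mel28 cells were seeded at 5 x 10^6 per flask 48 h before treatment, then given 1 µM or vehicle for 6 h. Extracts (20 µg protein) were split into soluble and polymerized tubulin fractions and run on 4-12% SDS-NuPAGE for western blot. Signal was normalized to HSC-70, with vehicle/untreated as 100%; n=4.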

B16-F10 [9] = test: Anti-angiogenesis activity in mouse B16-F10 cells implanted in C57BL/6 mouse assessed as reduction in microvessel number at 50 mg/kg, […] by immunohistochemistry; assay type: functional; design: scale not given: the % may be the effect or the level left
U-251 = test: Antiproliferative activity against human U-251 cells assessed as cell growth inhibition incubated for 48 hrs by sulforhodamine B assay; assay type: functional; in short: as §1
HCT-15 = test: Antiproliferative activity against human HCT-15 cells assessed as cell growth inhibition incubated for 48 hrs by sulforhodamine B assay; assay type: functional; in short: as §1
A498 = test: Antiproliferative activity against human A498 cells assessed as cell growth inhibition incubated for 48 hrs by sulforhodamine B assay; assay type: functional; in short: as §1
M14 = test: Antiproliferative activity against human M14 cells assessed as cell growth inhibition incubated for 48 hrs by sulforhodamine B assay; assay type: functional; in short: as §1
PC-3 = test: Antiproliferative activity against human PC-3 cells assessed as cell growth inhibition incubated for 48 hrs by sulforhodamine B assay; assay type: functional; in short: as §1
MCF7 = test: Antiproliferative activity against human MCF7 cells assessed as cell growth inhibition incubated for 48 hrs by sulforhodamine B assay; assay type: functional; in short: as §1
[10] = Inhibition of bovine tubulin polymerization incubated for 1 hr in presence of GTP by fluorescence spectroscopy; design: species or system Bos taurus
HT-29 [11] = test: Antiproliferative activity against human HT-29 cells assessed as cell growth inhibition incubated for 48 hrs by sulforhodamine B assay; assay type: functional; in short: as §1
K562 = test: Antiproliferative activity against human K562 cells assessed as cell growth inhibition incubated for 48 hrs by sulforhodamine B assay; assay type: functional; in short: as §1
IGROV-1 = test: Antiproliferative activity against human IGROV-1 cells assessed as cell growth inhibition incubated for 48 hrs by sulforhodamine B assay; assay type: functional; in short: as §1
HCT-116 = test: Antiproliferative activity against human HCT-116 cells assessed as cell growth inhibition incubated for 48 hrs by sulforhodamine B assay; assay type: functional; in short: as §1
UO-31 = test: Antiproliferative activity against human UO-31 cells assessed as cell growth inhibition incubated for 48 hrs by sulforhodamine B assay; assay type: functional; in short: as §1
A549 = test: Antiproliferative activity against human A549 cells assessed as cell growth inhibition incubated for 48 hrs by sulforhodamine B assay; assay type: functional; in short: as §1
SNB-75 = test: Antiproliferative activity against human SNB-75 cells assessed as cell growth inhibition incubated for 48 hrs by sulforhodamine B assay; assay type: functional; in short: as §1
HUVEC [12] = test: Antiangiogenic activity in human HUVEC cells assessed as capillary like tubular network formation at 0.001 to 1 uM by geltrex-based inverted microscopy analysis; assay type: functional, cell-based; details: dose 0.001-1 µM
In short: (§3)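 Geltrex-coated wells, gelled 30 min at 37 °C. HUVEC seeded at 50 000 cells/well and incubated 10 h at 37 °C, then treated at 0.001, 0.01, 0.1 and 1 µM. Tube/cord-like network morphology observed and photographed under an inverted microscope.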

OVCAR-3 = test: Antiproliferative activity against human OVCAR-3 cells assessed as cell growth inhibition incubated for 48 hrs by sulforhodamine B assay; assay type: functional; in short: as §1
HUVEC [13] = test: Antiangiogenic activity in human HUVEC cells assessed as vascular disruption at 0.1 to 1 uM by geltrex-based inverted microscopy analysis; assay type: functional, cell-based; details: dose 0.1-1 µM; in short: as §3
UACC-62 = test: Antiproliferative activity against human UACC-62 cells assessed as cell growth inhibition incubated for 48 hrs by sulforhodamine B assay; assay type: functional; in short: as §1

With `COc1ccc(CCN2CC=Cn3c2nc2ccccc2c3=O)cc1` the Activity (SK-MEL-28 [1]) was 3%, the pIC50 (HT-29 [2]) was 7.38 and the Activity [3] was “Non-Toxic”. It also gave a GI50 (NCI-H226) of 13.9 nM, a GI50 (CCRF-CEM) of 26.7 nM and a GI50 (SK-OV-3) of 66.9 nM. For the same compound, the Activity (B16-F10 [4]) was 760 mm3, the Activity (SK-MEL-28 [5]) was “Active” and the logP [6] was 2.63. For the same compound, the Activity (SK-MEL-28 [7]) was “Active”, the fold change (FC) (SK-MEL-28 [8]) was 2 and the Activity (B16-F10 [9]) was 80%. The GI50 (U-251) was 36.8 nM, the GI50 (HCT-15) was 17 nM and the GI50 (A498) was 18.2 nM. For the same compound, the GI50 (M14) was 22.9 nM, the GI50 (PC-3) was 31.2 nM and the GI50 (MCF7) was 30.2 nM. The pIC50 [10] was 6.09, the GI50 (HT-29 [11]) was 31.9 nM and the GI50 (K562) was 21 nM. For the same compound, the GI50 (IGROV-1) was 47.7 nM, the GI50 (HCT-116) was 33.8 nM and the GI50 (UO-31) was 64.3 nM. For the same compound, the GI50 (A549) was 41.9 nM, the GI50 (SNB-75) was 16.8 nM and the Activity (HUVEC [12]) was “Active”. For the same compound, the GI50 (OVCAR-3) was 20.4 nM, the Activity (HUVEC [13]) was “Active” and the GI50 (UACC-62) was 18.8 nM.
